Measurements taken from ChEMBL document CHEMBL4414644, “A New Approach of Mitigating CYP3A4 Induction Led to the Discovery of Potent Hepatitis B Virus (HBV) Capsid Inhibitor with Optimal ADMET Profiles” (J Med Chem, 2019).

Tests used:
[1] = Cytotoxicity in human HepDE19 cells assessed as reduction in cell viability incubated for 5 days by CCK8 assay; format: cell-based
Procedure, shortened: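 HepDE19 cells were grown in DMEM-F12 with 10% FBS, penicillin/streptomycin and 0.5 mg/mL G418, then seeded at 5 × 10^3 cells/well. Compound exposure lasted 5 days. Viability was read with CCK-8 after 2 h at 37 °C, measuring OD450 and OD630. CC50 was the concentration killing 50% of cells; duplicate runs.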

[2] = Induction of CYP3A4 gene expression in cryopreserved human hepatocytes assessed as increase in CYP3A4 mRNA level at 10 uM incubated for 24 hrs by qRT-PCR analysis relative to rifampicin; format: ADME, cell-based
Procedure, shortened: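 Cryopreserved hepatocytes from one human donor were seeded at 1 × 10^6 cells/mL and cultured 24 h in serum-free Williams E. Compounds at 0.1, 1.0 and 10 µM (0.1% DMSO) were added in triplicate for 24 h, with vehicle wells as negative controls. Positive controls were omeprazole for CYP1A2, phenobarbital for CYP2B6 and rifampicin for CYP3A4. mRNA was measured by TaqMan qRT-PCR normalised to PPIA (2^-ΔΔCT) and expressed as % of the positive control.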

Compound | CC50 at 120 h [1] | Activity [2]
COC(=O)C1=C(CN2CCOC[C@H]2C(=O)O)NC(c2nccs2)=N[C@H]1c1ccc(F)c(F)c1 | > 100 µM | 36%
COC(=O)C1=C(CN2CCOC[C@H]2C(=O)O)N=C(c2nccs2)N[C@H]1c1ccc(F)cc1Cl | > 100 µM | 111%
CCOC(=O)C1=C(CN2CC(F)(F)C[C@H]2C(=O)O)NC(c2nccs2)=N[C@H]1c1ccc(F)cc1Cl | > 100 µM | 123%
CCOC(=O)C1=C(CN2CCOC[C@H]2C(=O)O)NC(c2nccs2)=N[C@H]1c1ccc(F)c(F)c1 | > 100 µM | 41%
CCOC(=O)C1=C(CN2CCOC[C@H]2C(=O)O)NC(c2nccs2)=N[C@H]1c1ccc(Cl)c(F)c1 | 24 µM | 
COC(=O)C1=C(CN2CC(F)(F)C[C@H]2C(=O)O)NC(c2nccs2)=N[C@H]1c1ccc(F)cc1Cl | 65 µM | 109%
CCOC(=O)C1=C(CN2CCOC[C@H]2C(=O)O)NC(c2nccs2)=N[C@H]1c1cccc(F)c1 | 69 µM | 94%
CCOC(=O)C1=C(CN2CCOC[C@H]2C(=O)O)NC(c2nccs2)=N[C@H]1c1ccc(F)cc1F | > 100 µM | 135%
CCOC(=O)C1=C(CN2CCOC[C@H]2C(=O)O)NC(c2nccs2)=N[C@H]1c1ccc(F)cc1 | 62 µM | 85%
